{"data": "Experimental data collected from several papers", "effect on": "cell growth or viability", "note": "Lines come from different studies, so protocols differ."}
{"SMILES": "Nc1nc(F)nc2c1ncn2[C@@H]1O[C@H](COP(=O)(O)O)[C@@H](O)[C@@H]1O", "cell line": "GISTT1", "time": "72 h", "IC50": "0.53 µM"}
{"SMILES": "COc1ccc(C(=O)c2cc3c(-c4ccccc4)c(OC)ccc3o2)cc1", "cell line": "L1210", "time": "48 h", "IC50": "2.8 µM"}
{"SMILES": "NC(=O)c1ccc2c(c1)C(=O)CCc1ccccc1C(=O)N2", "cell line": "L6", "IC50": "> 340 µM"}
{"SMILES": "O=C1c2c(O)ccc(O)c2C(=O)c2c(NCCNCCO)ccc(NCCNCCO)c21", "cell line": "GISTT1", "method": "resazurin", "time": "72 h", "IC50": "0.42 µM"}
{"SMILES": "CC(C)=CCC/C(C)=C/COc1ccc2ccc(=O)oc2c1", "cell line": "COLO 205", "method": "MTT", "time": "24 h", "IC50": "55.1 µM"}
{"SMILES": "CC[C@@H](C)[C@H](N)C(=O)N1Cc2ccccc2C1", "cell line": "RS4-11", "method": "ATP luminescence", "time": "24 h", "IC50": "71.1 µM"}
{"SMILES": "O=C(c1ccccc1)c1cc2c(-c3ccccc3)c(O)ccc2o1", "cell line": "L1210", "time": "48 h", "IC50": "37 µM"}
{"SMILES": "O=c1ncccn1[C@@H]1O[C@H](CO)[C@@H](O)[C@H]1O", "cell line": "MEC1", "time": "48 h", "IC50": "195 µM"}
{"SMILES": "COC(=O)Nc1nc2ccc(C(=O)c3ccccc3)cc2[nH]1", "cell line": "GISTT1", "method": "resazurin", "time": "72 h", "IC50": "0.81 µM"}
{"SMILES": "COc1ccccc1C(=O)c1cc2c(-c3ccccc3)c(O)ccc2o1", "cell line": "L1210", "time": "48 h", "IC50": "> 50 µM"}
{"SMILES": "COc1cc([C@@H]2c3cc4c(cc3[C@@H](O[C@@H]3O[C@@H]5CO[C@@H](c6cccs6)O[C@H]5[C@H](O)[C@H]3O)[C@H]3COC(=O)[C@H]23)OCO4)cc(OC)c1O", "cell line": "GISTT1", "method": "resazurin", "time": "72 h", "IC50": "> 1 µM"}
{"SMILES": "CC(C)[C@H](N)C(=O)N1CCC[C@H]1B(O)O", "cell line": "RS4-11", "method": "ATP luminescence", "time": "24 h", "IC50": "0.147 µM"}
{"SMILES": "CC(C)[C@H](N)c1nc2cc(N3CCNCC3)sc2c(=O)[nH]1", "cell line": "COLO 205", "method": "MTT", "IC50": "> 10 µM"}
{"SMILES": "CCC(=O)Nc1cc(Nc2nc(N3CCc4sccc4C3)c3cccnc3n2)c(OC)cc1N1CCN(CCO)CC1", "cell line": "NCI-H460", "method": "MTT", "IC50": "> 50 µM"}
{"SMILES": "O=C1Nc2ccccc2C(=NO)CCc2ccccc21", "cell line": "L6", "IC50": "> 380 µM"}
{"SMILES": "CC(=O)[C@]1(O)Cc2c(O)c3c(c(O)c2[C@@H](O[C@H]2C[C@H](N)[C@H](O)[C@H](C)O2)C1)C(=O)c1ccccc1C3=O", "cell line": "GISTT1", "method": "resazurin", "time": "72 h", "IC50": "0.1 µM"}
{"SMILES": "CC(C)[C@@H](N)c1nc2cc(-c3ccncc3F)sc2c(=O)[nH]1", "cell line": "COLO 205", "method": "MTT", "IC50": "1.19 µM"}
{"SMILES": "C=C(C)C(=O)Nc1ccc(-c2c(-c3ccc(Oc4nccc(C)n4)c(F)c3)c3c(N)ncnc3n2C)cc1", "cell line": "MDA-MB-453", "method": "ATP luminescence", "time": "96 h", "IC50": "> 10 µM"}
{"SMILES": "COc1cccc(C(=O)c2cc3c(-c4ccccc4)c(OC)ccc3o2)c1", "cell line": "L1210", "time": "48 h", "IC50": "10 µM"}
{"SMILES": "CC(C)n1c(/C=C/C(O)CC(O)CC(=O)O)c(-c2ccc(F)cc2)c2ccccc21 (stereo not drawn)", "cell line": "L1210", "method": "MTS", "time": "96 h", "IC50": "2.3 µM"}
{"SMILES": "C=CC(=O)Nc1cc(Nc2nc(N3CCOCC3)c3sccc3n2)c(OC)cc1N(C)CCN(C)C", "cell line": "NCI-H460", "method": "MTT", "IC50": "> 50 µM"}
{"SMILES": "O=C1Nc2ccccc2C(=O)CCCc2ccccc21", "cell line": "L6", "IC50": "130 µM"}
{"SMILES": "COc1c2ccoc2c(OCC=C(C)C)c2oc(=O)ccc12", "cell line": "COLO 205", "method": "MTT", "time": "72 h", "IC50": "> 100 µM"}
{"SMILES": "O=c1c(O)c(-c2cc(O)c(O)c(O)c2)oc2cc(O)cc(O)c12", "cell line": "SCaBER", "method": "ATP luminescence", "time": "72 h", "IC50": "30.3 µM"}
{"SMILES": "O=C1Nc2ccc(OC(F)(F)F)cc2C(=O)CCc2ccccc21", "cell line": "L6", "IC50": "44 µM"}
{"SMILES": "CC(C)[C@H](N)c1nc2cc(-c3cn[nH]n3)sc2c(=O)[nH]1", "cell line": "COLO 205", "method": "MTT", "IC50": "3.79 µM"}
{"SMILES": "C#C[C@]1(CO)O[C@@H](n2cnc3c(N)nc(F)nc32)C[C@@H]1O", "cell line": "MDCK-II", "method": "MTT", "time": "48 h", "IC50": "377 µM"}
{"SMILES": "O=C1CCc2ncccc2C(=O)Nc2ccccc21", "cell line": "L6", "IC50": "160 µM"}
{"SMILES": "CCC1=C[C@@H]2CN(C1)Cc1c([nH]c3ccccc13)[C@@](C(=O)OC)(c1cc3c(cc1OC)N(C)[C@H]1[C@@](O)(C(=O)OC)[C@H](OC(C)=O)[C@]4(CC)C=CCN5CC[C@]31[C@@H]54)C2", "cell line": "GISTT1", "method": "resazurin", "time": "72 h", "IC50": "0.23 µM"}
{"SMILES": "O=C1C(=Cc2ccccc2)CN(C(=O)c2ccc(C(=O)N3CC(=Cc4ccccc4)C(=O)C(=Cc4ccccc4)C3)cc2)CC1=Cc1ccccc1", "cell line": "L1210", "IC50": "> 500 µM"}
{"SMILES": "O=c1c(O)c(-c2ccc(O)c(O)c2)oc2cc(O)cc(O)c12", "cell line": "SCaBER", "method": "ATP luminescence", "time": "72 h", "IC50": "24.2 µM"}
{"SMILES": "COc1cc(OC)cc(C(=O)c2cc3c(-c4ccccc4)c(O)ccc3o2)c1", "cell line": "L1210", "time": "48 h", "IC50": "19 µM"}
{"SMILES": "CCN1CCN(c2ccc(Nc3cc(N(C)C(=O)Nc4c(Cl)c(OC)cc(OC)c4Cl)ncn3)cc2)CC1", "cell line": "MDA-MB-453", "method": "ATP luminescence", "time": "96 h", "IC50": "> 1 µM"}
{"SMILES": "CO/N=C1\\CCc2ccccc2C(=O)Nc2ccccc21", "cell line": "L6", "IC50": "250 µM"}
{"SMILES": "COc1cc(Nc2nccc(-c3cnn4nc(OC)ccc34)n2)cc(C(F)(F)F)c1", "cell line": "NCI-H1838", "method": "ATP luminescence", "IC50": "> 3 µM"}
{"SMILES": "O=C1Nc2ccc(S(F)(F)(F)(F)F)cc2C(=O)CCc2ccccc21", "cell line": "L6", "IC50": "2.8 µM"}
{"SMILES": "COc1cc(NS(C)(=O)=O)ccc1Nc1c2ccccc2nc2ccccc12", "cell line": "GISTT1", "method": "resazurin", "time": "72 h", "IC50": "0.31 µM"}
{"SMILES": "O=C1CCc2ccccc2CC(=O)c2ccccc2N1", "cell line": "L6", "IC50": "> 380 µM"}
{"SMILES": "Nc1nc(Cl)nc2c1ncn2[C@@H]1O[C@H](CO)[C@@H](O)[C@@H]1F", "cell line": "GISTT1", "method": "resazurin", "time": "72 h", "IC50": "> 1 µM"}
